According to ChEMBL document CHEMBL1135429, “Arylaminoethyl amides as novel non-covalent cathepsin K inhibitors” (J Med Chem, 2002):

Columns and labels:
Cathepsin K = target: T1, Cathepsin K (Homo sapiens, UniProt P43235); assay: Inhibition of recombinant human cathepsin K in fluorescence assay
T1 sequence (P43235 whole entry): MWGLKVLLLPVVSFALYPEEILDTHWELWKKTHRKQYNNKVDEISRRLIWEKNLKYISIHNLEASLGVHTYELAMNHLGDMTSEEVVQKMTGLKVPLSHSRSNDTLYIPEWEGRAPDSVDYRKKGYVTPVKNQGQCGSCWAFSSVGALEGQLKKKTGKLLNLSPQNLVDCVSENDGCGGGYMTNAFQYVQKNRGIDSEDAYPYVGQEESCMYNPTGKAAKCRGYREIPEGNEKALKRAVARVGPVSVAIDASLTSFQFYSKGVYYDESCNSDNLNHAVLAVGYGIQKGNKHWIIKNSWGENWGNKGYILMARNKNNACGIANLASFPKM
In short: (§1)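 Each recombinant human enzyme (cathepsin K, L or S) was assayed separately. IC50 values are the mean of two independent experiments, each performed in duplicate.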

Cathepsin S = Cathepsin S (Homo sapiens, UniProt P25774); assay: Inhibition of recombinant human cathepsin S in a fluorescence assay; in short: as §1
Chain of Cathepsin S (P25774 whole entry): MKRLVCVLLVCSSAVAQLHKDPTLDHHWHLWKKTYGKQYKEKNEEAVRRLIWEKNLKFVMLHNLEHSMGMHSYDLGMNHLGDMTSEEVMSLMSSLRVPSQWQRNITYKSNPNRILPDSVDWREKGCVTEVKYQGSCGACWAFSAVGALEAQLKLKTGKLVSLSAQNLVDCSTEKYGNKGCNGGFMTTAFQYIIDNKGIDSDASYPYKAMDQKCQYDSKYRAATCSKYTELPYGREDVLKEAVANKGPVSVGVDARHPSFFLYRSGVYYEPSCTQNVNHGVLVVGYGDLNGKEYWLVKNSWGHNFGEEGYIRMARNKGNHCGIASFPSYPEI

Procathepsin L = Procathepsin L (Homo sapiens, UniProt P07711); assay: Inhibition of recombinant human cathepsin L in a fluorescence assay.; in short: as §1
Chain of Procathepsin L (P07711 whole entry): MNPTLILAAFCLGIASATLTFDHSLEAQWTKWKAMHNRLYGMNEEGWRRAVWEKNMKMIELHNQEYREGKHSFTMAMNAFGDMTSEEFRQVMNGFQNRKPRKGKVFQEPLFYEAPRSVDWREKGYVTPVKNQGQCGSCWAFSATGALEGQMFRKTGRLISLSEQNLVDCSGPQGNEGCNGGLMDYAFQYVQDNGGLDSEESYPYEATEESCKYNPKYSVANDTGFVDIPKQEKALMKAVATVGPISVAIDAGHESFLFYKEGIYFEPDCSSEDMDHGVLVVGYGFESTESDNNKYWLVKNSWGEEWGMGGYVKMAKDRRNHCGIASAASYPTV

[1] = target: Cathepsin K (Oryctolagus cuniculus); assay: Eq. constant (Ki) for inhibition of Cathepsin K was determined by progress curves, following hydrolysis of Z-Phe-Arg- Amc in the absence and presence of compound

## COc1ccc(NCCNC(=O)[C@H](CC(C)C)NC(=O)c2ccc(C(C)C)cn2)cc1
Cathepsin K
  IC50: < 3 nM
Cathepsin S
  IC50: 7200 nM
Procathepsin L
  IC50: 1500 nM

## COc1ccc(NCCNC(=O)[C@H](CC(C)C)NC(=O)c2ccc(C(C)C)cc2)cc1
Cathepsin K
  IC50: < 3 nM
Cathepsin S
  IC50: 5700 nM
Procathepsin L
  IC50: 50 nM

## COc1ccc(NCCNC(=O)[C@H](CC(C)C)NC(=O)c2ncn(-c3cccc(Cl)c3Cl)n2)cc1
Cathepsin K
  IC50: 9 nM
Cathepsin S
  IC50: 190 nM
Procathepsin L
  IC50: > 10000 nM
[1]
  Ki: 11 nM

## COc1ccc(NCCNC(=O)[C@H](CC(C)C)NC(=O)c2ncn(-c3ccccc3Cl)n2)cc1
Cathepsin K
  IC50: 6 nM
Cathepsin S
  IC50: 1900 nM
Procathepsin L
  IC50: 2300 nM

## CCCc1ccc(C(=O)N[C@@H](CC(C)C)C(=O)NCCNc2ccc(OC)cc2)cc1
Cathepsin K
  IC50: < 3 nM
Cathepsin S
  IC50: 1200 nM
Procathepsin L
  IC50: < 30 nM

## COc1ccc(NCCNC(=O)[C@H](CC(C)C)NC(=O)c2ccc(OCc3ccccc3)cc2)cc1
Cathepsin K
  IC50: 6 nM
Cathepsin S
  IC50: 9500 nM
Procathepsin L
  IC50: > 10000 nM
[1]
  Ki: 15 nM
